Laboratory results published in publication PMC4698184 (Antiviral Research, 2015).

Tests used:
HRV1B = experiment: Cell-based inhibition assay; settings: Human rhinovirus sp., WI-38, read-out: EC50 HRV1B
Summary of the method: (§1)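 WI-38 cells, confluent or semi-confluent, at 37 °C were infected at MOI 0.05 for 1 h. Inoculum was then replaced with medium containing test compound (up to 100 μM) or DMSO (<0.1%). Cells were incubated up to 168 h, until 80–90% CPE. Virus yield was titrated by TCID50 (Reed–Muench), and EC50 was derived by curve fitting.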

[1] = ref Dragovich et al., 1999; cited from earlier work
EV-D68 = experiment: Cell-based inhibition assay; settings: Enterovirus D, EVD68, WI-38, read-out: EC50 EV-D68
Summary of the method: as §1

HRV51 = experiment: Cell-based inhibition assay; settings: Human rhinovirus sp., HRV51, WI-38, read-out: EC50 HRV51
Summary of the method: as §1

[2] = cited from earlier work
HRV strains = settings: read-out: EC50 against HRV strains; ref Patick et al., 2005; cited from earlier work

Row | Structure (SMILES) | EC50 (HRV1B) [nM] | aqueous solubility [1] | EC50 (EV-D68) [nM] | EC50 (HRV51) [nM] | oral bioavailability ([2]; ref Dragovich et al., 1999) | EC50 (HRV strains) [nM] | oral availability ([2]; ref Patick et al., 2005)
1 | CCOC(=O)/C=C/[C@H](C[C@@H]1CCNC1=O)NC(=O)[C@@H](CC(=O)[C@@H](NC(=O)c1cc(C)on1)C(C)C)Cc1ccc(F)cc1 [AG7088] | 20 ± 10 | poor aqueous solubility | 10 ± 3 | 50 ± 30 | low oral bioavailability |  | 
2 | C#CC[C@@H](C(=O)N[C@H](/C=C/C(=O)OCC)C[C@@H]1CCNC1=O)n1cccc(NC(=O)c2cc(C)on2)c1=O [Compound 1 (Patick et al., 2005)] |  |  |  |  |  | < 100 | orally available
3 | Cc1cc(CCCOc2c(C)cc(-c3noc(C(F)(F)F)n3)cc2C)on1 [Plecornaril, Pleconaril] | 270 ± 180 |  | 600 ± 140 | 70 ± 20 |  |  | 
